Data as given in ChEMBL document CHEMBL1130095, “Synthesis of analogs of 2-methoxyestradiol with enhanced inhibitory effects on tubulin polymerization and cancer cell growth” (J Med Chem, 1997).

How the values were obtained:
Tubulin (Bos taurus) = Tubulin (Bos taurus) (UniProt Q6B856+Q862L2+Q862F3); experiment: The compound was evaluated for inhibition of colchicine binding to tubulin.; assay type: protein assay; conditions: concentration not given here
In short: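 Mixtures held 1.0 µM bovine brain tubulin (0.1 mg/mL), 5.0 µM [³H]colchicine and 50 µM inhibitor, incubated 10 min at 37 °C. Bound-colchicine inhibition is given as percent, from triplicate samples in each experiment.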

Tubulin = Tubulin (Bos taurus, UniProt Q6B856+Q862L2+Q862F3); experiment: The compound was evaluated for inhibition of tubulin polymerization, which is purified from bovine brain; assay type: functional
In short: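 Electrophoretically homogeneous bovine brain tubulin at 1.2 mg/mL (12 µM), preincubated at 26 °C with varying compound concentrations, then chilled on ice before GTP was added. Assembly was followed at 26 °C by turbidity at 350 nm, and the extent was read at 20 min. IC50 was derived graphically from at least two independent assays.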

HOP-62 = experiment: In vitro cytotoxicity value is the concentration corresponding to 50% growth inhibition against HOP-62(non small cell lung) cell line.; assay type: functional; conditions: Homo sapiens
HCT-116 = experiment: In vitro cytotoxicity value is the concentration of the compound corresponding to 50% growth inhibition against HCT116 (colon) cell line.; assay type: functional; conditions: Homo sapiens
[1] = test system: Panel (Carcinoma cell lines); experiment: Mean graph midpoint for growth inhibition of all human cancer cell lines; assay type: functional
MDA-MB-435 = experiment: In vitro cytotoxicity value is the concentration corresponding to 50% growth inhibition against MDA-MB-435 (breast) cell line.; assay type: functional; conditions: Homo sapiens
SF-539 = experiment: In vitro cytotoxicity value is the concentration corresponding to 50% growth inhibition against […] (central nervous system) cell line.; assay type: functional; conditions: Homo sapiens
DU-145 = experiment: In vitro cytotoxicity value is the concentration corresponding to 50% growth inhibition against DU-145 (prostate) cell line.; assay type: functional; conditions: Homo sapiens
UACC-62 = experiment: In vitro cytotoxicity value is the concentration corresponding to 50% growth inhibition against UACC-62(melanoma) cell line.; assay type: functional; conditions: Homo sapiens
OVCAR-3 = experiment: In vitro cytotoxicity value is the concentration corresponding to 50% growth inhibition against OVCAR-3 (ovarian) cell line.; assay type: functional; conditions: Homo sapiens
SN12C = experiment: In vitro cytotoxicity value is the concentration corresponding to 50% growth inhibition against SN12C (renal) cell line.; assay type: functional; conditions: Homo sapiens

SMILES: C[C@]12CC[C@@H]3c4cc(OCC(F)(F)F)c(O)cc4C(=O)C[C@H]3[C@@H]1CC[C@@H]2O
- inhibition (Tubulin (Bos taurus)): 1.7%
- IC50 (Tubulin): 24 µM
- GI50 (HOP-62): 8.7 µM
- GI50 (HCT-116): 3.7 µM
- GI50 [1]: 9.8 µM
- GI50 (MDA-MB-435): 27 µM
- GI50 (SF-539): 5.1 µM
- GI50 (DU-145): 15 µM
- GI50 (UACC-62): 3.3 µM
- GI50 (OVCAR-3): 3.5 µM
- GI50 (SN12C): 24 µM
